Test results: ChEMBL document CHEMBL1130032, “Preparation and anti-HIV activity of N-3-substituted thymidine nucleoside analogs” (J Med Chem, 1997); call rule not given here

Assays:
[1] = Ratio of CC50 in CEM-CL13 cells to EC50 in HIV-1 LA1 infected CEM-CL13 cells.; assay type: functional
Procedure, shortened: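 Selectivity index computed as CC50 (MTT viability of uninfected treated CEM-c113 cells) divided by EC50 (MTT protection of HIV-1 LAI-infected CEM-c113 cells), both from 7-day cultures at 37 °C exposed to 10-fold compound dilutions.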

[2] = test system: Human immunodeficiency virus 1; assay: Inhibition of HIV-1 LA1 cytopathic effects on CEM-CL13 cells in vitro.; assay type: functional, organism-based; conditions: Human immunodeficiency virus 1, CEM-CL13
Procedure, shortened: (§1)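 CEM-c113 cells (1×10^4/well) preincubated 1 h with 10-fold compound dilutions, then infected with HIV-1 LAI; cultured 7 days at 37 °C, 5% CO2; cytopathic effect scored by MTT viability versus infected untreated cells; EC50 = 50% reduction of CPE; triplicate, mean of ≥2 experiments.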

CEM-c113 [3] = assay: Concentration required to reduce by 50% the viability of noninfected treated CEM-CL13 cells; assay type: functional; conditions: Homo sapiens
Procedure, shortened: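 CEM-c113 cells, 1×10^4 per well, exposed to 10-fold dilutions of compound without virus; 7 days at 37 °C, 5% CO2; MTT viability read-out; CC50 = concentration reducing viability by 50% relative to uninfected untreated controls; triplicate wells, mean of at least two experiments.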

CEM-c113 [4] = assay: Concentration that reduces by 50% the HIV induced cytopathic effect on CEM-CL13 cells by MTT viability assay; NA = Not active; assay type: functional, cell-based, Homo sapiens; procedure, shortened: as §1

| EC50 [2] [µM] | SMILES | Ratio [1] | CC50 (CEM-c113 [3]) [µM] | EC50 (CEM-c113 [4]) |
| --- | --- | --- | --- | --- |
| 2.2 | Cc1cn(C2CC(n3c(=O)c(C)cn(C4CC(N=[N+]=[N-])C(CO)O4)c3=O)C(CO)O2)c(=O)[nH]c1=O (stereo not given) | 30 | 66 |  |
| 5.6 | COCCOCn1c(=O)c(C)cn(C2CC(N=[N+]=[N-])C(CO)O2)c1=O (stereo not given) | 50 | 281 |  |
| 0.7 | Cc1cn(C2CC(N=[N+]=[N-])C(CO)O2)c(=O)n(CCn2c(=O)c(C)cn(C3CC(N=[N+]=[N-])C(CO)O3)c2=O)c1=O (stereo not given) | 51 | 36 |  |
| 110 | Cc1cn(C2CC(N=[N+]=[N-])C(CO)O2)c(=O)n(CCN2C(=O)c3ccccc3C2=O)c1=O (stereo not given) | 2 | 227 |  |
|  | COc1nc(=O)n(CCn2c(=O)c(C)cn(C3CC(N=[N+]=[N-])C(CO)O3)c2=O)cc1C (stereo not given) |  | 29 | Not Active |
| 0.3 | Cc1cn(C2CC(N=[N+]=[N-])C(CO)O2)c(=O)n(CCO)c1=O (stereo not given) | 537 | 161 |  |
| 32 | C=CCn1c(=O)c(C)cn(C2CC(N=[N+]=[N-])C(CO)O2)c1=O (stereo not given) | 11 | 350 |  |
| 6.8 | Cc1cn(C2CC(N=[N+]=[N-])C(CO)O2)c(=O)n(CC2CO2)c1=O (stereo not given) | 9 | > 62 |  |
| 0.045 | Cc1cn(C2CC(N=[N+]=[N-])C(CO)O2)c(=O)n(N)c1=O (stereo not given) | 10000 | 450 |  |
| 0.15 | Cc1cn(C2CC(N=[N+]=[N-])C(CO)O2)c(=O)n(CCCO)c1=O (stereo not given) | 1027 | 154 |  |
| 0.94 | Cc1cn(C2CC(N=[N+]=[N-])C(CO)O2)c(=O)n(C)c1=O (stereo not given) | 380 | 355 |  |
| 1.3 | Cc1cn(C2CC(N=[N+]=[N-])C(CO)O2)c(=O)n(CC2COC(C)(C)O2)c1=O (stereo not given) | 100 | > 131 |  |
| 0.5 | Cc1cn(C2CC(N=[N+]=[N-])C(CO)O2)c(=O)n(CC2CC(CO)=NO2)c1=O (stereo not given) | 52 | 26 |  |
| 1.47 | CCOC(=O)Cn1c(=O)c(C)cn(C2CC(N=[N+]=[N-])C(CO)O2)c1=O (stereo not given) | 193 | 283 |  |
| 0.48 | Cc1cn(CCn2c(=O)c(C)cn(C3CC(N=[N+]=[N-])C(CO)O3)c2=O)c(=O)[nH]c1=O (stereo not given) | 60 | > 29 |  |
| 2.67 | Cc1cn(C2CC(N=[N+]=[N-])C(CO)O2)c(=O)n(CCBr)c1=O (stereo not given) | 20 | 53 |  |
| 5 | CCOC(Cn1c(=O)c(C)cn(C2CC(N=[N+]=[N-])C(CO)O2)c1=O)OCC (stereo not given) | 26 | 130 |  |
| 0.071 | CCOP(=O)(Cn1c(=O)c(C)cn(C2CC(N=[N+]=[N-])C(CO)O2)c1=O)OCC (stereo not given) | 3380 | 240 |  |
| 143 | Cc1cn(C2CC(N=[N+]=[N-])C(CO)O2)c(=O)n(Cc2ccoc2)c1=O (stereo not given) | 2 | > 288 |  |
| 0.89 | CCCCCn1c(=O)c(C)cn(C2CC(N=[N+]=[N-])C(CO)O2)c1=O (stereo not given) | >67 | > 60 |  |
|  | Cc1cn(C2CC(N=[N+]=[N-])C(CO)O2)c(=O)n(Cc2ccccc2)c1=O (stereo not given) |  | 28 | Not Active |
| 0.082 | Cc1cn(C2CC(N=[N+]=[N-])C(CO)O2)c(=O)n(CCCCCCO)c1=O (stereo not given) | 780 | 64 |  |
| 0.26 | Cc1cn(C2CC(N=[N+]=[N-])C(CO)O2)c(=O)n(CCN=[N+]=[N-])c1=O (stereo not given) | 230 | 60 |  |

| SMILES | EC50 [2] [µM] | Ratio [1] | CC50 (CEM-c113 [3]) [µM] | EC50 (CEM-c113 [4]) |
| --- | --- | --- | --- | --- |
| Cc1cn([C@H]2C[C@H](N=[N+]=[N-])[C@@H](CO)O2)c(=O)[nH]c1=O [ZIDOVUDINE] | 0.003 | 1667 | > 5 |  |
